According to publication PMC9742152 (ChemMedChem, 2022):
Where two headings read alike, the source gives them in different places.

Columns and labels:
[1] = tested on: MDA MB-231 breast cancer cells; test: Anti-proliferative assay, MDA MB-231 cells; format: cell-based, human; settings: read-out: GI50 MDA MB-231
Summary of the method: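 MDA MB-231 cells kept at 37 °C, 5% CO2 in RPMI-1640 with 10% FBS, penicillin and streptomycin; seeded 8000 cells/well, allowed to adhere 24 h, then given test compound or vehicle. BrdU incorporation kit assay run at 48 h; signal expressed as percent of mean control to derive GI50; experiments in triplicate, mean of three determinations.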

[2] = tested on: MCF-7 breast cancer cells; test: Anti-proliferative assay, MCF-7 cells; format: cell-based, human; settings: read-out: GI50 MCF-7
Summary of the method: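 MCF-7 cells kept at 37 °C, 5% CO2 in RPMI 1640 with 17% FBS, 2 mM L-glutamine and gentamicin, in full (not estrogen-deprived) media; seeded 5000 cells/well, grown 24 h without compound, then exposed to test compound at 10−9–10−4 M or vehicle. Cell protein measured by sulforhodamine B staining at 96 h; GI50 is the mean of two determinations.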

Bovine brain tubulin [3] = test: Inhibition of tubulin assembly; format: biochemical; settings: for IC50: read-out: Tubulin assembly IC50, 10 μM tubulin, mean ±SD
OVCAR-3 = test: NCI 60-cell line assay, Ovarian OVCAR-3; format: cell-based
UACC-62 = test: NCI 60-cell line assay, Melanoma UACC-62; format: cell-based
SN12C = test: NCI 60-cell line assay, Renal SN12C; format: cell-based; settings: read-out: GI50 Renal SN12C
HOP-62 = test: NCI 60-cell line assay, Lung HOP-62; format: cell-based
Bovine brain tubulin [4] = test: Inhibition of [3H]colchicine binding to tubulin; settings: 5 μM inhibitor, 5.0 μM [3H]colchicine, 1.0 μM tubulin, mean ±SD
SF-539 = test: NCI 60-cell line assay, CNS SF-539; format: cell-based; settings: read-out: GI50 CNS SF-539
NCI-60 cell line panel = test: NCI 60-cell line assay, mean over whole panel; format: cell-based; settings: for IC50: read-out: MGM (mean concentration that caused 50% growth inhibition in all 60 cell lines)
steroid sulfatase (STS) [5] = molecular target: T1, steroid sulfatase (STS) (Homo sapiens, UniProt P08842); test: In vitro cell-free sulfatase assay, JEG-3 lysate; format: biochemical
T1 sequence (P08842 22-583): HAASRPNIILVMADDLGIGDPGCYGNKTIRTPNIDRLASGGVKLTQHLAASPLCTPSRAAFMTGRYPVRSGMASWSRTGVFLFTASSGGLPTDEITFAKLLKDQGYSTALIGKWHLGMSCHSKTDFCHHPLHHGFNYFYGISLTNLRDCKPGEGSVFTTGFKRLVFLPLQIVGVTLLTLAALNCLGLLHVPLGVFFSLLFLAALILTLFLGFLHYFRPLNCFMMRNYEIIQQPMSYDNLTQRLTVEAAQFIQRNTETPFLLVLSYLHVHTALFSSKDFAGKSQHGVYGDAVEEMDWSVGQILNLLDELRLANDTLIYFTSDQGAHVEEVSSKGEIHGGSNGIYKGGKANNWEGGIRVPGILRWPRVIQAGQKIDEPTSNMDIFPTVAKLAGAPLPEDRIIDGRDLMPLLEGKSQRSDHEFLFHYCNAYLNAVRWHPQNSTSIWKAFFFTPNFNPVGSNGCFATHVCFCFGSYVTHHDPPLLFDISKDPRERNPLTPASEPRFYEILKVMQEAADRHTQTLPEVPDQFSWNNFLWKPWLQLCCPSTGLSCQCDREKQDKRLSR

HCT-116 = test: NCI 60-cell line assay, Colon HCT-116; format: cell-based
steroid sulfatase (STS) [6] = molecular target: T1, steroid sulfatase (STS); test: In vitro whole cell sulfatase assay, intact JEG-3 cells; format: cell-based
[7] = Hydrolysis in wet DMSO-d6 at 25 °C followed by 1H NMR; settings: for % hydrolysed (conversion into the phenol) after 30 days: wet DMSO-d6, room temperature, water/substrate ~60:1
[8] = cited from earlier work
[9] = Homo sapiens, OVCAR-3, read-out: GI50 Ovarian OVCAR-3
[10] = Homo sapiens, UACC-62, read-out: GI50 Melanoma UACC-62
[11] = Homo sapiens, HOP-62, read-out: GI50 Lung HOP-62
[12] = Homo sapiens, HCT-116, read-out: GI50 Colon HCT-116
[13] = wet DMSO-d6, 25 °C, 0 days, 1H NMR
[14] = wet DMSO-d6, 25 °C, 15 days, 1H NMR
[15] = wet DMSO-d6, 25 °C, 30 days, 1H NMR
[16] = MCF-7, full media, 96 h, mean of two determinations
[17] = NCI-60, mean of three determinations

Work on `C[C@]12CC[C@@H]3c4cc(OC(F)F)c(O)cc4CC[C@H]3[C@@H]1CC[C@@H]2O` [Compound 9, 2-Difluoromethoxy-3,17β-bis-hydroxyestra-1,3,5(10)-triene] yielded a GI50 ([1]; Homo sapiens, MDA-MB-231, 48 h) of 3.03 µM, a GI50 ([2]; Homo sapiens, MCF7, 96 h) of 2.6 µM and an IC50 (Bovine brain tubulin [3]) of 12.4 ± 0.1 µM.
`C[C@]12CC[C@@H]3c4cc(OC(F)F)c(OS(N)(=O)=O)cc4CC[C@H]3[C@@H]1CC[C@@H]2O` [Compound 12, 2-Difluoromethoxy-3-sulfamoyloxy-17β-hydroxyestra-1,3,5(10)-triene] showed a GI50 ([1]; Homo sapiens, MDA-MB-231, 48 h) of 1.11 µM, a GI50 ([2]; Homo sapiens, MCF7, 96 h) of 1.1 µM and an IC50 (Bovine brain tubulin [3]) of 6.6 ± 0.7 µM. The GI50 (OVCAR-3; [9]) was 0.386 µM, the GI50 (UACC-62; [10]) was 0.498 µM and the GI50 (SN12C; Homo sapiens, SN12C) was 0.692 µM. The GI50 (HOP-62; [11]) was 0.634 µM, the “Colchicine binding (% Inhibition)” value (Bovine brain tubulin [4]) was 22 ± 1% and the GI50 (SF-539; Homo sapiens) was 0.313 µM. For the same compound, the IC50 (NCI-60 cell line panel; 60 cell) was 0.646 µM, the IC50 (steroid sulfatase (STS) [5]) was 0.075 µM and the GI50 (HCT-116; [12]) was 0.406 µM. The IC50 (steroid sulfatase (STS) [6]) was 0.0186 µM.
In the case of `C[C@]12CC[C@@H]3c4cc(C(F)F)c(OS(N)(=O)=O)cc4CC[C@H]3[C@@H]1CCC2=O` [Compound 23, 2-difluoromethylestrone sulfamate, reference compound], the “% of the compound in the reaction mixture, 0 days” value [7, 13] is reported as 100%, the “% of the compound in the reaction mixture, 15 days” value (“% of the compound … 15 days” for short) [7, 14] is reported as 24% and the “% of the compound in the reaction mixture, 30 days” value (from here on “% of the compound … 30 days”) [7, 15] is reported as 5%. For the same compound, the “times more potent than 16, JEG-3 lysate assay” value (steroid sulfatase (STS) [5]; vs 16) was “about 3 times” and the “times more potent than 16, whole cells” value (steroid sulfatase (STS) [6]; vs 16) was “about 100 times”.
Work on `C[C@]12CC[C@@H]3c4cc(OC(F)F)c(OS(N)(=O)=O)cc4CC[C@H]3[C@@H]1CCC2=O` [Compound 16, 2-Difluoromethoxy-3-sulfamoyloxyestra-1,3,5(10)-trien-17-one] yielded a GI50 ([1]; Homo sapiens, MDA-MB-231, 48 h) of 0.99 µM, a GI50 ([2]; Homo sapiens, MCF7, 96 h) of 0.58 µM and an IC50 (Bovine brain tubulin [3]) of 4.3 ± 0.2 µM. For the same compound, the “Colchicine binding (% Inhibition)” value (Bovine brain tubulin [4]) was 32 ± 4%, the IC50 (steroid sulfatase (STS) [5]) was 0.056 µM and the IC50 (steroid sulfatase (STS) [6]) was 0.0056 µM.
Compound `C[C@]12CC[C@@H]3c4cc(OC(F)F)c(OS(N)(=O)=O)cc4CC[C@H]3[C@@H]1CC[C@@H]2OS(N)(=O)=O` [Compound 10, 2-Difluoromethoxy-3–17β-bis-sulfamoyloxyestra-1,3,5(10)-triene] has a GI50 ([1]; MDA MB-231, 48 h, mean of three determinations) of 0.74 µM, a GI50 [2, 16] of 0.28 µM and an IC50 (Bovine brain tubulin [3]) of 3.9 ± 0.5 µM. The “fold less active than CA-4 in tubulin assembly” value (Bovine brain tubulin [3]; vs CA-4) was “about 3 fold”, the GI50 (OVCAR-3; read-out: GI50 Ovarian OVCAR-3, NCI-60, mean of three determinations) was 0.527 µM and the “% of the compound in the reaction mixture, 0 days” value [7, 13] was 100%. The “% of the compound … 15 days” value [7, 14] was 32%, the “% of the compound … 30 days” value [7, 15] was 8% and the T1/2 of hydrolysis ([7]; wet DMSO-d6, estimated from Table 1) was ~ 10 days. For the same compound, the “% hydrolysed (conversion into the phenol) after 30 days” value ([7]; 30 days) was 92%, the GI50 (UACC-62; read-out: GI50 Melanoma UACC-62, NCI-60, mean of three determinations) was 0.564 µM and the GI50 (SN12C; [17]) was 0.567 µM. For the same compound, the GI50 (HOP-62; read-out: GI50 Lung HOP-62, NCI-60, mean of three determinations) was 1.98 µM, the “Colchicine binding (% Inhibition)” value (Bovine brain tubulin [4]) was 19 ± 0.5% and the GI50 (SF-539; [17]) was 0.266 µM. The “overall anti-proliferative activity in NCI 60-cell line panel (in words)” value (NCI-60 cell line panel; average GI50, NCI-60) was “sub-micromolar”, the IC50 (NCI-60 cell line panel; all 60 cell lines) was 0.661 µM and the GI50 (HCT-116; read-out: GI50 Colon HCT-116, NCI-60, mean of three determinations) was 0.474 µM.
For `COc1cc2c(cc1OS(N)(=O)=O)CC[C@@H]1[C@@H]2CC[C@]2(C)[C@@H](OS(N)(=O)=O)CC[C@@H]12` [Compound 4, 2-methoxyestradiol-3,17-O,O-bissulfamate, reference compound], the bioavailability [8] is listed as roughly 85%, the GI50 [2, 16] is listed as 0.52 µM and the IC50 (Bovine brain tubulin [3]) is listed as 2.3 ± 0.1 µM. For the same compound, the “% of the compound in the reaction mixture, 0 days” value [7] was 100%, the “% of the compound … 15 days” value [7] was 81% and the “% of the compound … 30 days” value [7] was 69%. The “% hydrolysed (conversion into the phenol) after 30 days” value ([7]; 30 days) was 31% and the “Colchicine binding (% Inhibition)” value (Bovine brain tubulin [4]) was 33 ± 3%.
For `C[C@]12CC[C@@H]3c4cc(OC(F)F)c(O)cc4CC[C@H]3[C@@H]1CC[C@@H]2OS(N)(=O)=O` [Compound 11, 2-Difluoromethoxy-3-hydroxy-17β-sulfamoyloxyestra-1,3,5(10)-triene], the GI50 ([1]; Homo sapiens, MDA-MB-231, 48 h) was greater than 10 µM, the GI50 ([2]; Homo sapiens, MCF7, 96 h) was greater than 5 µM and the IC50 (Bovine brain tubulin [3]) was greater than 20 µM. The GI50 (OVCAR-3; [9]) was 0.383 µM, the “% of the compound in the reaction mixture, 0 days” value [7, 13] was 0% and the “% of the compound … 15 days” value [7, 14] was 68%. The “% of the compound … 30 days” value [7, 15] was 92%, the GI50 (UACC-62; [10]) was 0.46 µM and the GI50 (SN12C; Homo sapiens, SN12C) was 1.22 µM. The GI50 (HOP-62; [11]) was 0.648 µM, the GI50 (SF-539; Homo sapiens) was 0.427 µM and the IC50 (NCI-60 cell line panel; 60 cell) was 0.813 µM. The IC50 (steroid sulfatase (STS) [5]) was greater than 5 µM, the “STS inhibition in JEG-3 lysate (in words)” value (steroid sulfatase (STS) [5]; JEG-3 lysate) was “inactive” and the GI50 (HCT-116; [12]) was 0.375 µM.
In the case of `COc1cc2c(cc1O)CC[C@@H]1[C@@H]2CC[C@]2(C)[C@@H](O)CC[C@@H]12` [Compound 1, 2-Methoxyestradiol, reference compound], the bioavailability [8] is listed as roughly 1%, the IC50 (Bovine brain tubulin [3]) is listed as 8.3 ± 0.8 µM and the “Colchicine binding (% Inhibition)” value (Bovine brain tubulin [4]) is listed as 36 ± 3%.
Compound `C[C@]12CC[C@@H]3c4cc(OC(F)F)c(O)cc4CC[C@H]3[C@@H]1CCC2=O` [Compound 15, 2-Difluoromethoxy-3-hydroxyestra-1,3,5(10)-trien-17-one] has a GI50 ([1]; Homo sapiens, MDA-MB-231, 48 h) greater than 10 µM, a GI50 ([2]; Homo sapiens, MCF7, 96 h) greater than 5 µM and an IC50 (Bovine brain tubulin [3]) greater than 20 µM.
In the case of `COc1cc2c(cc1O)CC[C@@H]1[C@@H]2CC[C@]2(C)[C@@H](OS(N)(=O)=O)CC[C@@H]12` [Compound 22], the “% of the compound in the reaction mixture, 0 days” value [7, 13] is reported as 0%, the “% of the compound … 15 days” value [7, 14] is reported as 19% and the “% of the compound … 30 days” value [7, 15] is reported as 31%.
With `COc1ccc(/C=C\c2cc(OC)c(OC)c(OC)c2)cc1O` [CA-4, combretastatin A-4, reference compound] the “Colchicine binding (% Inhibition)” value (Bovine brain tubulin [4]) was 98 ± 1%.
